This note sets out measurements from ChEMBL document CHEMBL4346658, “sp2-Iminosugar glycolipids as inhibitors of lipopolysaccharide-mediated human dendritic cell activation in vitro and of acute inflammation in mice in vivo” (Eur J Med Chem, 2019).

The source made the active and inactive calls. No cut-off for these calls is given here.

The test system of test [1] is Dendritic cell. The test is described as follows: Antiinflammatory activity in human dendritic cells assessed as CD14-TLR-4 co-localization at 100 uM incubated for 30 mins by DAPI staining based confocal microscopy. It counts as functional. An outline of the steps: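 Monocyte-derived DCs (10^5 per chamber) on poly-L-lysine-coated chamber slides were treated for 30 min, then washed, fixed and permeabilized. They were stained with goat anti-TLR-4 (5 µg mL⁻¹) plus AF488 anti-goat, and anti-CD14-APC, with DAPI nuclei. Confocal imaging gave the Pearson CD14/TLR-4 colocalization coefficient per field of 15–20 cells, from two independent assays.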

Test [2] has as its system Dendritic cell. Kind of test: Antiinflammatory activity in human dendritic cells assessed as reduction in CD14 receptor cell surface expression at 100 uM incubated for 30 mins by flow cytometric analysis. It counts as functional, cell-based. An outline of the steps:
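Monocyte-derived DCs (10^5 in 200 µL complete medium) were exposed for 30 min at 37 °C without LPS. They were then washed, held on ice, stained with anti-CD14-PE, and surface CD14 was read by flow cytometry.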
(In general: A flow cytometer gives signals particle by particle.)

In test [3] the test system is Dendritic cell. Kind of test: Antiinflammatory activity in human dendritic cells assessed as reduction in LPS-induced TNFalpha production at 100 uM pretreated with LPS up to 6 hrs followed by compound addition measured after 24 hrs by ELISA. In kind it is functional, cell-based. An outline of the steps: (§1)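 Monocyte-derived DCs (10^5 per 200 µL) were stimulated with ultrapure E. coli K12 LPS (100 ng mL⁻¹). Compound was added 0.5, 2, 4 or 6 h after LPS. TNF-α in the supernatant was measured by ELISA 24 h after stimulation, as mean ± SD of more than 3 independent assays.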
On the technique in general: An ELISA detects its analyte on a solid surface through an enzyme-linked reagent.

Test [4] deals with Dendritic cell. The test is described as follows: Antiinflammatory activity in human dendritic cells assessed as reduction in LPS-induced TNFalpha production at 100 uM pretreated with LPS for 30 mins followed by compound addition measured after 24 hrs by ELISA. It counts as functional, cell-based. The method in brief:
as §1

Test [5] concerns Dendritic cell. Kind of test: Antiinflammatory activity in human dendritic cells assessed as reduction in LPS-induced CD83 expression on cell surface at 100 uM pretreated with LPS upto 6 hrs followed by compound addition measured after 24 hrs by FACS analysis. In kind it is functional, cell-based.
The test system of test [6] is Dendritic cell. The test is described as follows: Antiinflammatory activity in human dendritic cells assessed as reduction in LPS-induced TNFalpha production at 100 uM cotreated with LPS measured after 24 hrs by ELISA. It counts as functional, cell-based. An outline of the steps:
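DCs came from human blood monocytes (Ficoll/Percoll) cultured 5 days with GM-CSF 50 ng ml⁻¹ and IL-4 10 ng ml⁻¹, in RPMI/10% FCS at 37 °C and 5% CO₂. Cells (10^5 per 200 µL) got E. coli K12 LPS (100 ng mL⁻¹) plus compound at the same time. After 24 h, supernatant TNF-α was measured by ELISA, with at least 3 donors and mean ± SEM.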

In test [7] the test system is Dendritic cell. The test is described as follows: Antiinflammatory activity in human dendritic cells assessed as reduction in LPS-induced CD86 expression on cell surface at 100 uM pretreated with LPS upto 6 hrs followed by compound addition measured after 24 hrs by FACS analysis. It counts as functional, cell-based.

`CCCCCCCCCCCCC#CC#CCCCCCCCCC(=O)NC(COCCC(=O)NCCOCCOCCOCCO[C@H]1O[C@H](CO)[C@@H](O)[C@H](O)[C@@H]1O)(COCCC(=O)NCCOCCOCCOCCO[C@H]1O[C@H](CO)[C@@H](O)[C@H](O)[C@@H]1O)COCCC(=O)NCCOCCOCCOCCO[C@H]1O[C@H](CO)[C@@H](O)[C@H](O)[C@@H]1O`: the result in test [1] was Active. The inhibition entry in test [2], in test [4] and in test [6] was “Active” throughout. For the same compound, the inhibition entry in test [3], in test [5] and in test [7] was “inactive” in each case.
